For orientation: IC50 means the concentration that gives 50% inhibition.

Experiment [1] addresses T1, 72 kDa type IV collagenase (Homo sapiens, UniProt P08253). In words: Inhibition of MMP2 gelatinase activity in human HUVEC at 0.001 uM by gel zymography. In short, it runs like this: (§1)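 Gelatin zymography on 10% polyacrylamide gels with 0.1% gelatin and SDS, samples unheated. Gels renatured 30 min at room temperature. Either untreated-HUVEC conditioned medium run and gel lane slices developed overnight at 37 °C in developing buffer containing inhibitor, or medium from inhibitor-treated HUVEC developed overnight without inhibitor. Coomassie stained; bands quantified by densitometry.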

The target in experiment [2] is T1, 72 kDa type IV collagenase. In words: Inhibition of MMP2 in HUVEC assessed as suppression of protein production at 10 uM after 24 hrs by Western blot analysis. In short, it runs like this: (§2)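 HUVEC (2x10^6) seeded, attached one day, starved 6 h in serum-free medium with 2% BSA. Pre-treated 3 h with 30 nM PMA, then exposed to inhibitor (10 µM) or DMSO vehicle for 24 h. Conditioned media and cell proteins collected. Equal protein on 10% SDS-PAGE, PVDF blot, milk block, anti-MMP-2, MMP-9 and β-actin antibodies, HRP/ECL detection.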
(In general: In western blotting, separated proteins are transferred to a membrane and probed.)

In experiment [3] the test system is HUVEC. Kind of experiment: Inhibition of FBS-induced capillary-like network organization in human HUVEC at 0.001 to 10 uM after 6 hrs by matrigel assay. Type of experiment: functional, cell-based. In short, it runs like this:
(§3)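 Matrigel (10 mg/mL) polymerized 1 h at 37 °C. HUVEC (50x10^4/well) in complete medium with 10% FBS, with or without inhibitor at various concentrations, layered on top. After 6 h, capillary-like organization imaged by inverted microscope; mesh number counted as tubulogenic efficiency.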

For experiment [4], the system named is HUVEC. In words: Inhibition of cell migration in human HUVEC at 0.001 to 10 uM after 6 hrs using modified Boyden chambers. The experiment is classed as functional, cell-based. In short, it runs like this:
(§4)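 Modified Boyden chamber. HUVEC (5x10^4), PBS-washed, in serum-free medium with or without inhibitor in upper compartment; 10% FBS or serum-free medium below. 8 µm polycarbonate filters coated with collagen 50 µg/mL (migration, 6 h) or matrigel 1 mg/mL (invasion, overnight). Cells on lower surface ethanol-fixed, stained, counted blind in eight fields. Three experiments in duplicate; one-way ANOVA.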

For experiment [5], the system named is Mus musculus. Kind of experiment: Antiangiogenic activity in C57/BL6 mouse matrigel sponge assay model assessed as reduction of VEGF-A, TNFalpha and heparin-induced hemoglobin content at 0.1 to 10 uM, sc. The experiment is classed as functional, organism-based. In short, it runs like this:
(§5)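 Matrigel (0.6 mL final) with VTH mix (VEGF-A 100 ng/mL, TNF-α 2 ng/mL, heparin 25 UI/mL), with or without inhibitor at 0.1-1-10 µM, injected s.c. into flanks of male C57/BL6 mice; some groups also given 0.1-1-10 µM i.p. at day 0; 8 mice/group. Plugs recovered after four days. Read-outs: hemoglobin by Drabkin reagent; collagenase IV digest, flow cytometry for CD31+ cells within CD45−CD3− gate. Mean ± SEM.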

The subject of experiment [6] is HUVEC. In words: Inhibition of PMA-stimulated MMP2 mRNA expression in human HUVEC after 24 hrs by QT-PCR analysis. Type of experiment: functional, cell-based. In short, it runs like this: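 HUVEC starved, PMA pre-treated (30 nM, 3 h), then exposed to inhibitor for 24 h before RNA extraction. Real-time PCR with SYBR Green, 45 cycles (95 °C 10 s, 60 °C 15 s, 72 °C 15 s), with melting-curve check.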

Experiment [7] concerns Mus musculus. Kind of experiment: Antiangiogenic activity in ip dosed C57/BL6 mouse matrigel sponge assay model assessed as reduction of VEGF-A, TNFalpha and heparin-induced number of CD45-/CD31+ cells after 4 days by flow cytometry. Type of experiment: functional, organism-based. In short, it runs like this:
as §5

For another experiment, the target named is T2, Interstitial collagenase (Homo sapiens, UniProt P03956).
T2 sequence (P03956 whole entry): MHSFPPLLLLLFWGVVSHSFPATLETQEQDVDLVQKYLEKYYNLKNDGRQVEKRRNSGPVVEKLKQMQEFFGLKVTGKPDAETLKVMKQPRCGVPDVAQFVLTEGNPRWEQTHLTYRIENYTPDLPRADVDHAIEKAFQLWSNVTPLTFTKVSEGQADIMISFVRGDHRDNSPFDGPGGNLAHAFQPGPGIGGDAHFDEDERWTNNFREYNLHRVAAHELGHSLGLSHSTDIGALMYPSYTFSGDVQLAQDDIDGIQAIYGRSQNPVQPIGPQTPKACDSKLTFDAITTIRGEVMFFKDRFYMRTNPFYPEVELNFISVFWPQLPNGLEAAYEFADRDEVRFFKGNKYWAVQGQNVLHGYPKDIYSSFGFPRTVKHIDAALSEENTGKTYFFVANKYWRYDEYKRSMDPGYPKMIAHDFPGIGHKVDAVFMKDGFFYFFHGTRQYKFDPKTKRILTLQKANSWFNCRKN
In words: Inhibition of recombinant human activated-MMP1 using Mca-Lys-Pro-Leu-Gly-Leu-Dap(Dnp)-Ala-Arg-NH2 as fluorogenic substrate incubated for 4 hrs followed by substrate addition measured every 10 secs for 20 mins by fluorometric assay. In short, it runs like this: (§6)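 Recombinant human MMPs. Pro-forms activated with APMA: MMP-2 2 mM 1 h, MMP-9 1 mM 1 h, MMP-1 2 mM 2 h, MMP-13 1 mM 35 min, all 37 °C. MMP-3 activated with trypsin 4.4 µg/mL 30 min, then soybean trypsin inhibitor. Final enzyme 0.5 (MMP-2), 1.3 (MMP-9), 1.0 (MMP-14cd), 2.0 (MMP-1), 0.66 (MMP-13), 5 nM (MMP-3). Preincubated with inhibitor 4 h at 25 °C in Tris 50 mM pH 7.5, NaCl 150 mM, CaCl2 10 mM, Brij 35 0.05%, DMSO 1%. Substrate 2 µM final; fluorescence (ex 325/em 395 nm) every 10 s for 20 min. IC50 from vi/vo = 1/(1+[I]/IC50).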

For experiment [8], the target named is T1, 72 kDa type IV collagenase. In words: Inhibition of MMP2 gelatinase activity in human HUVEC by gel zymography. In short, it runs like this:
as §1

Experiment [9] has as its target T3, Matrix metalloproteinase-9 (Homo sapiens, UniProt P14780). In words: Inhibition of MMP9 in HUVEC assessed as suppression of protein release at 10 uM after 24 hrs by Western blot analysis. In short, it runs like this:
as §2

The subject of experiment [10] is HUVEC. In words: Inhibition of FBS-induced cell invasion in human HUVEC at 0.001 uM after overnight incubation using modified Boyden chambers. The experiment is classed as functional, cell-based. In short, it runs like this: as §4
Experiment [11] relates to HUVEC. In words: Inhibition of cell migration in human HUVEC after 6 hrs using modified Boyden chambers. Type of experiment: functional, cell-based. In short, it runs like this: as §4
Experiment [12] addresses T3, Matrix metalloproteinase-9. In words: Inhibition of MMP9 in HUVEC assessed as suppression of protein production at 10 uM after 24 hrs by Western blot analysis. In short, it runs like this:
as §2

Experiment [13] concerns HUVEC. In words: Inhibition of FBS-induced network efficiency of human HUVEC assessed as reduction of number of meshes at 0.001 to 10 uM after 6 hrs by matrigel assay. The experiment is classed as functional, cell-based. In short, it runs like this:
as §3

The target in another experiment is Stromelysin-1 (Homo sapiens, UniProt P08254). Kind of experiment: Inhibition of recombinant human activated-MMP3 using Mca-Lys-Pro-Leu-Gly-Leu-Dap(Dnp)-Ala-Arg-NH2 as fluorogenic substrate incubated for 4 hrs followed by substrate addition measured every 10 secs for 20 mins by fluorometric assay. In short, it runs like this: as §6
Chain of Stromelysin-1 (P08254 whole entry): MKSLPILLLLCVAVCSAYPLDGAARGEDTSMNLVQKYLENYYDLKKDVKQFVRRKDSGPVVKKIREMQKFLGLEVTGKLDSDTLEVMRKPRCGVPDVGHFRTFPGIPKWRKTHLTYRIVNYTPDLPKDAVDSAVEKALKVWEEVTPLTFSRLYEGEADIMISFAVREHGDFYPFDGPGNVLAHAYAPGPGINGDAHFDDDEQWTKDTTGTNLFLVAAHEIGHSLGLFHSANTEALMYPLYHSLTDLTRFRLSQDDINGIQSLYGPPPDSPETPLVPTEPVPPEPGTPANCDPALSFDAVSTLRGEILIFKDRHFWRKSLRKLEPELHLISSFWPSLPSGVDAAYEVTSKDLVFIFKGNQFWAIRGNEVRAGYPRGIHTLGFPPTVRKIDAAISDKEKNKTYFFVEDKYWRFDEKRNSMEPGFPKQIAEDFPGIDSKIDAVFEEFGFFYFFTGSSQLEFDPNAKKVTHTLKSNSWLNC
Experiment [14] has as its target T3, Matrix metalloproteinase-9. Kind of experiment: Inhibition of recombinant human activated-MMP9 using Mca-Lys-Pro-Leu-Gly-Leu-Dap(Dnp)-Ala-Arg-NH2 as fluorogenic substrate incubated for 4 hrs followed by substrate addition measured every 10 secs for 20 mins by fluorometric assay. In short, it runs like this:
as §6

Experiment [15] has as its target T3, Matrix metalloproteinase-9. Kind of experiment: Inhibition of MMP9 gelatinase activity in human HUVEC by gel zymography. In short, it runs like this:
as §1

Calls of active or inactive are those of the source. The rule behind the calls is not given here.

T3 sequence (P14780 whole entry): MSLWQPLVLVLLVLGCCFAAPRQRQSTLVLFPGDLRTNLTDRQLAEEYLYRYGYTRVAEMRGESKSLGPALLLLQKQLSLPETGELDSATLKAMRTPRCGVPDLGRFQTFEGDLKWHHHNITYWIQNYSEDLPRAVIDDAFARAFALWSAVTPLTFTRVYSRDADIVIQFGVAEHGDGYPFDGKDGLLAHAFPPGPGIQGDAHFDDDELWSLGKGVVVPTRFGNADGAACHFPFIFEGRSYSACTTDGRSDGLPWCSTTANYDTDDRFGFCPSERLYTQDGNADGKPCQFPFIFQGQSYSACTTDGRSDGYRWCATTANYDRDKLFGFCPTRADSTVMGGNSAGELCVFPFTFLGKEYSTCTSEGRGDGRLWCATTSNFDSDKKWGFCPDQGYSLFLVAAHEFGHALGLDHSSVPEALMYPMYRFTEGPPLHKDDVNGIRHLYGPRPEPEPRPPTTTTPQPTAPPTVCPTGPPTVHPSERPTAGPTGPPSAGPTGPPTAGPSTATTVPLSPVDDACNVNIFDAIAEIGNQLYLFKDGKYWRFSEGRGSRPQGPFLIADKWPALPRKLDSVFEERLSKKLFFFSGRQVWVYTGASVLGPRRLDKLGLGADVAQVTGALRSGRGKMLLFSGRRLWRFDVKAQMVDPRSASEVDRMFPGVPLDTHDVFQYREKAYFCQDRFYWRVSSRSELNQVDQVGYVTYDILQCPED
T1 sequence (P08253 110-660 limits assumed): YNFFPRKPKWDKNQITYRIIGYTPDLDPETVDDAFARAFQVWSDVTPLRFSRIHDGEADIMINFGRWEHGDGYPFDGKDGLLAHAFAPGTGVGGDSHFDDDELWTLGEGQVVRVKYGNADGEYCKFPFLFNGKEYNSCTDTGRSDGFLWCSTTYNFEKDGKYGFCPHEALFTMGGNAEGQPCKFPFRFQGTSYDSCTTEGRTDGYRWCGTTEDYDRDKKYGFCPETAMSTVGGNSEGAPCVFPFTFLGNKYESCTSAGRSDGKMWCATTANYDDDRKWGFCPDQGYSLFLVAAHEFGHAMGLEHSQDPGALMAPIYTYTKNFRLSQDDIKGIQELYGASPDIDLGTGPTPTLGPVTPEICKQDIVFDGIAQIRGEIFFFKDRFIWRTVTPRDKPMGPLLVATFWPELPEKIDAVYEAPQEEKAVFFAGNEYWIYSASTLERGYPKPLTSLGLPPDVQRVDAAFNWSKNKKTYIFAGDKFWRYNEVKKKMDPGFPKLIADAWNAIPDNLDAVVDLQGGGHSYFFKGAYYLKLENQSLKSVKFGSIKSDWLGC

With `COc1ccc(-c2ccc(S(=O)(=O)N(OC(C)C)[C@H](CCN3C(=O)c4ccccc4C3=O)C(=O)NO)cc2)cc1`, the inhibition entry (in [1]; in experiment [2]; in the experiment with HUVEC [3]; with HUVEC [4]; in the experiment with Mus musculus [5]; in the experiment on HUVEC [6]) was “Active” throughout. In addition, the inhibition result (in [9]; in the experiment with HUVEC [10]; in [12]; with HUVEC [13]) was “Active” throughout. The inhibition result (in the experiment with Mus musculus [7]; in experiment [8]; with HUVEC [11]; in experiment [15]) was “Dose-dependent effect” in each case. Further, the IC50 is 0.2 µM at Interstitial collagenase, 0.105 µM at Stromelysin-1 and 0.00043 µM in [14].
